This is an account of results in ChEMBL document CHEMBL4196055, “Synthesis and biological evaluation of α-santonin derivatives as anti-hepatoma agents” (Eur J Med Chem, 2018).

The subject of experiment [1] is QGY-7703. Briefly: Induction of apoptosis in human QGY7703 cells assessed as viable cells at 10 uM after 24 hrs by Annexin-V FITC/propidium iodide staining based flow cytometric analysis (reference value: 94.2 to 94.3%). The class given is functional. To be noted: QGY-7703, 24 h, read-out: Activity. The gist of the method:
(§1)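 Assay in QGY-7703 cells kept in RPMI 1640 with 10% FBS. Seeded at 5 × 10^5 cells/well for 24 h, then treated for 24 h with 5, 10 or 15 μM compound, DMSO as control. Annexin V-FITC/PI staining for 15 min at room temperature in the dark, then immediate flow cytometry to count the apoptotic fractions.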
Background: In flow cytometry, cells or beads pass a laser one at a time.

In experiment [2] the test system is QGY-7703. Briefly: Induction of apoptosis in human QGY7703 cells assessed as early apoptotic cells at 10 uM after 24 hrs by Annexin-V FITC/propidium iodide staining based flow cytometric analysis (reference value: 0.8 to 1%). It counts as functional. Summed up:
as §1

Experiment [3] deals with QGY-7703. The experiment in a line: Induction of apoptosis in human QGY7703 cells assessed as late apoptotic cells at 10 uM after 24 hrs by Annexin-V FITC/propidium iodide staining based flow cytometric analysis (reference value: 4.1 to 4.3%). It counts as functional. The gist of the method: as §1
The subject of experiment [4] is QGY-7703. Briefly: Induction of apoptosis in human QGY7703 cells assessed as increase in cleaved PARP level after 24 hrs by Western blot analysis. It counts as functional, cell-based. Summed up:
(§2)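 QGY-7703 cells subcultured for 24 h, then given compound for 24 h, with DMSO as control. Lysates in buffer with protease inhibitors, protein measured by BCA, equal amounts run on 10% SDS-PAGE and moved to PVDF. Blocked in 5% milk, probed overnight at 4 °C for PARP, cleaved caspase 3, pro-caspase 3 and pro-caspase 9 (1:1000), with GAPDH loading control. IRDye secondaries, densitometry reported as grayscale values.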
(In general: In western blotting, separated proteins are transferred to a membrane and probed.)

Experiment [5] has as its system QGY-7703. The experiment in a line: Induction of apoptosis in human QGY7703 cells assessed as decrease in pro-caspase 9 level after 24 hrs by Western blot analysis. It counts as functional, cell-based. The gist of the method:
as §2

Experiment [6] relates to HepG2. Briefly: Antiproliferative activity against human HepG2 cells at 10 uM after 24 hrs by CCK-8 assay relative to control. The class given is functional. The gist of the method: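 HepG-2 grown in DMEM with 10% FBS and penicillin/streptomycin (37 °C, 5% CO2). Seeded 2 × 10^5 cells/well for 24 h, then given a single 10 μM dose or 1% DMSO vehicle for 24 h. CCK-8 reagent for 1 h, A450 read, and percent inhibition calculated against untreated control cells.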

Experiment [7] deals with QGY-7703. Briefly: Induction of apoptosis in human QGY7703 cells assessed as increase in cleaved caspase 3 level after 24 hrs by Western blot analysis. It counts as functional, cell-based. Summed up:
as §2

Experiment [8] relates to QGY-7703. The experiment in a line: Induction of apoptosis in human QGY7703 cells assessed as early apoptotic cells at 5 uM after 24 hrs by Annexin-V FITC/propidium iodide staining based flow cytometric analysis (reference value: 0.8 to 1%). It counts as functional. The gist of the method:
as §1

The subject of experiment [9] is QGY-7703. The experiment in a line: Induction of apoptosis in human QGY7703 cells assessed as necrotic cells at 10 uM after 24 hrs by Annexin-V FITC/propidium iodide staining based flow cytometric analysis (reference value: 0.6 to 0.7%). It counts as functional. The gist of the method: as §1
Experiment [10] deals with QGY-7703. The experiment in a line: Induction of apoptosis in human QGY7703 cells assessed as necrotic cells at 15 uM after 24 hrs by Annexin-V FITC/propidium iodide staining based flow cytometric analysis (reference value: 0.6 to 0.7%). It counts as functional. The gist of the method:
as §1

Experiment [11] relates to HepG2. The experiment in a line: Antiproliferative activity against human HepG2 cells after 24 hrs by CCK-8 assay. It counts as functional, cell-based. To be noted: HepG2, 24 h. The gist of the method: (§3)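 Cells in 10% FBS medium with penicillin/streptomycin at 37 °C, 5% CO2; HepG-2 in DMEM, QGY-7703, SMMC-7721 and QSG-7701 in RPMI 1640. Seeded 2 × 10^5 cells/well, grown 24 h, then exposed to five concentrations of compound or 1% DMSO vehicle for 24 h. CCK-8 added for 1 h, absorbance read at 450 nm; IC50 derived from the 5-dose data.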
For orientation: Tetrazolium dyes change colour on reduction, which living cells bring about.

Experiment [12] concerns QGY-7703. Briefly: Induction of apoptosis in human QGY7703 cells assessed as early apoptotic cells at 15 uM after 24 hrs by Annexin-V FITC/propidium iodide staining based flow cytometric analysis (reference value: 0.8 to 1%). It counts as functional. The gist of the method:
as §1

Another experiment relates to SMMC-7721. The experiment in a line: Antiproliferative activity against human SMMC7721 cells after 24 hrs by CCK-8 assay. It counts as functional, cell-based. As to conditions: SMMC-7721, 24 h. Summed up: as §3
The subject of experiment [13] is QGY-7703. The experiment in a line: Induction of apoptosis in human QGY7703 cells assessed as late apoptotic cells at 5 uM after 24 hrs by Annexin-V FITC/propidium iodide staining based flow cytometric analysis (reference value: 4.1 to 4.3%). The class given is functional. Summed up: as §1
The test system of experiment [14] is QGY-7703. Briefly: Induction of apoptosis in human QGY7703 cells assessed as necrotic cells at 5 uM after 24 hrs by Annexin-V FITC/propidium iodide staining based flow cytometric analysis (reference value: 0.6 to 0.7%). It counts as functional. Summed up: as §1
For experiment [15], the system named is QGY-7703. The experiment in a line: Induction of apoptosis in human QGY7703 cells assessed as viable cells at 5 uM after 24 hrs by Annexin-V FITC/propidium iodide staining based flow cytometric analysis (reference value: 94.2 to 94.3%). The class given is functional. As to conditions: QGY-7703, 24 h, read-out: Activity. The gist of the method: as §1
The subject of experiment [16] is QGY-7703. Briefly: Induction of apoptosis in human QGY7703 cells assessed as late apoptotic cells at 15 uM after 24 hrs by Annexin-V FITC/propidium iodide staining based flow cytometric analysis (reference value: 4.1 to 4.3%). The class given is functional. The gist of the method:
as §1

For experiment [17], the system named is QGY-7703. The experiment in a line: Antiproliferative activity against human QGY7703 cells after 24 hrs by CCK-8 assay. It counts as functional, cell-based. As to conditions: QGY-7703, 24 h. The gist of the method: as §3
Experiment [18] can be described thus: Antiproliferative activity against human QSG7701 cells after 24 hrs by CCK-8 assay. It counts as cell-based. As to conditions: QSG7701, 24 h. Summed up: as §3
Experiment [19] deals with QGY-7703. The experiment in a line: Induction of apoptosis in human QGY7703 cells assessed as viable cells at 15 uM after 24 hrs by Annexin-V FITC/propidium iodide staining based flow cytometric analysis (reference value: 94.2 to 94.3%). To be noted: QGY-7703, 24 h, read-out: Activity. It counts as functional. Summed up:
as §1

SMILES strings stand for the structures. A value given as a limit tells only on which side of the number the result lay.

As a reminder, the IC50 is the concentration at which inhibition is half-maximal. Low values mean greater potency, high ones weaker potency.

Regarding `C=C1C(=O)O[C@@H]2C3=C(C)[C@@H](OC(=O)c4ccc(Cl)cc4)CC3[C@](C)(OC(C)=O)CC[C@@H]12` (stereo partly specified), the viability at 10 µM with QGY-7703 [1] worked out at 63.6%. Moreover, the Activity in the experiment on QGY-7703 [2] was 15.5%; in the experiment on QGY-7703 [3], 20.6%; in the experiment on QGY-7703 [4], “Dose-dependent effect”; with QGY-7703 [5] it was “Dose-dependent effect”; in the experiment with HepG2 [6] it was 72.69%; with QGY-7703 [7], “Dose-dependent effect”. For the same compound, the Activity in the experiment on QGY-7703 [8] is 20.6%; in the experiment on QGY-7703 [9], 0.3%; in the experiment with QGY-7703 [10], 0.6%; in the experiment on QGY-7703 [12], 24.4%; with QGY-7703 [13] it was 1.7%; with QGY-7703 [14], 0%. In addition, the Activity with QGY-7703 [16] turned out to be 63.4%. Further, the IC50 in the experiment on HepG2 [11] turned out to be 7.1 µM; with SMMC-7721, 4.24 µM; in the experiment with QGY-7703 [17], 10.1 µM; in experiment [18], 46.9 µM. The viability at 5 µM in the experiment with QGY-7703 [15] is 77.7%. Also, the viability at 15 µM in the experiment with QGY-7703 [19] was determined as 11.6%.

Turning to `O=c1[nH]cc(F)c(=O)[nH]1` [FLUOROURACIL], the viability at 10 µM with QGY-7703 [1] amounted to 76.3%. The Activity in the experiment on QGY-7703 [2] is 12.6%; with QGY-7703 [3], 11.1%; in the experiment on HepG2 [6], 50.58%; in the experiment on QGY-7703 [8], 10.7%; in the experiment on QGY-7703 [9], 0.1%; in the experiment with QGY-7703 [10] it was 0.4%. In addition, the Activity amounted to 23% in the experiment on QGY-7703 [12], 0.9% in the experiment on QGY-7703 [13], 0% in the experiment on QGY-7703 [14] and 35.5% in the experiment on QGY-7703 [16]. Also, the half-maximal inhibitory concentration (IC50) with SMMC-7721 was determined as 12.5 µM; with QGY-7703 [17], 14.2 µM; in experiment [18] it was 6.92 µM. The viability at 5 µM in the experiment with QGY-7703 [15] turned out to be 88.4%. In the experiment with QGY-7703 [19], the viability at 15 µM is 41.1%.

Regarding `C=C1C(=O)O[C@@H]2C3=C(C)[C@@H](OC(=O)/C=C/c4ccc(Cl)cc4)CC3[C@](C)(OC(C)=O)CC[C@@H]12` (stereo partly specified), the viability at 10 µM in the experiment with QGY-7703 [1] was found to be 69.7%. The Activity in the experiment on QGY-7703 [2] is 11.3%; with QGY-7703 [3], 18.8%; with QGY-7703 [4], “Dose-dependent effect”; in the experiment on QGY-7703 [5] it was “Dose-dependent effect”; in the experiment on HepG2 [6], 62.92%; in the experiment with QGY-7703 [7], “Dose-dependent effect”. For the same compound, the Activity in the experiment on QGY-7703 [8] was 16.6%; with QGY-7703 [9], 0.2%; in the experiment with QGY-7703 [10], 0.5%; with QGY-7703 [12], 38.1%; in the experiment with QGY-7703 [13], 1.8%; in the experiment with QGY-7703 [14] it was 0%. The Activity in the experiment on QGY-7703 [16] came out at 31.7%. Further, the half-inhibitory concentration (IC50) in the experiment on HepG2 [11] is 7.51 µM; in the experiment with SMMC-7721 it was 4.08 µM; in the experiment on QGY-7703 [17], 3.06 µM; in [18], above 100 µM. Moreover, in the experiment with QGY-7703 [15], the viability at 5 µM came to 81.6%. The viability at 15 µM in the experiment with QGY-7703 [19] amounted to 29.6%.
